{
  "source": "ChEMBL document CHEMBL1152792",
  "about": "“Synthesis and anticonvulsant activity of amino acid-derived sulfamides” (J Med Chem, 2009)",
  "key": {"[1]": {"system": "Mus musculus", "assay": "Anticonvulsant activity in albino mouse at 100 mg/kg, ip after 4 hrs by PTZ test", "format": "functional, organism-based", "design": "dose 100 mg/kg", "in_short": "(§1)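 NIH Anticonvulsant Drug Development (ADD) program phase I screen in adult male albino mice (18–23 g). Compound given ip in 30% PEG 400 and 10% water at 0.01 mL/g body weight. Seizures were induced electrically (MES) or chemically (PTZ), and animals were tested 0.5 and 4 h after dosing. Result scored as protected/tested animals.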"}, "[2]": {"system": "Mus musculus", "assay": "Anticonvulsant activity in albino mouse at 30 mg/kg, ip after 4 hrs by MES test", "format": "functional, organism-based", "design": "dose 30 mg/kg", "in_short": "as §1"}, "[3]": {"system": "Mus musculus", "assay": "Anticonvulsant activity in albino mouse at 30 mg/kg, ip after 0.5 hrs by MES test", "format": "functional, organism-based", "design": "dose 30 mg/kg", "in_short": "as §1"}, "[4]": {"system": "Mus musculus", "assay": "Anticonvulsant activity in albino mouse at 100 mg/kg, ip after 0.5 hrs by PTZ test", "format": "functional, organism-based", "design": "dose 100 mg/kg", "in_short": "as §1"}, "[5]": {"system": "Mus musculus", "assay": "Toxicity in albino mouse at 100 mg/kg, ip after 4 hrs by rotarod test", "format": "organism-based", "design": "dose 100 mg/kg, route intraperitoneal", "details": "in vivo", "in_short": "(§2)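 Neurotoxicity was screened by the standardized rotarod test in the ADD phase I protocol. Adult male albino mice (18–23 g) received compound ip in 30% PEG 400 and 10% water at 0.01 mL/g. Animals were tested 0.5 and 4 h post-dose. Result scored as toxic/tested animals.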"}, "[6]": {"system": "Mus musculus", "assay": "Toxicity in albino mouse at 300 mg/kg, ip after 0.5 hrs by rotarod test", "format": "organism-based", "design": "dose 300 mg/kg, route intraperitoneal", "details": "in vivo", "in_short": "as §2"}, "[7]": {"system": "Mus musculus", "assay": "Anticonvulsant activity in albino mouse at 30 mg/kg, ip after 4 hrs by PTZ test", "format": "functional, organism-based", "design": "dose 30 mg/kg", "in_short": "as §1"}, "[8]": {"system": "Mus musculus", "assay": "Toxicity in albino mouse at 30 mg/kg, ip after 4 hrs by rotarod test", "format": "organism-based", "design": "dose 30 mg/kg, route intraperitoneal", "details": "in vivo", "in_short": "as §2"}, "[9]": {"system": "Mus musculus", "assay": "Toxicity in albino mouse at 100 mg/kg, ip after 0.5 hrs by rotarod test", "format": "organism-based", "design": "dose 100 mg/kg, route intraperitoneal", "details": "in vivo", "in_short": "as §2"}, "[10]": {"system": "Mus musculus", "assay": "Toxicity in albino mouse at 30 mg/kg, ip after 0.5 hrs by rotarod test", "format": "organism-based", "design": "dose 30 mg/kg, route intraperitoneal", "details": "in vivo", "in_short": "as §2"}, "[11]": {"system": "Mus musculus", "assay": "Anticonvulsant activity in albino mouse at 300 mg/kg, ip after 0.5 hrs by PTZ test", "format": "functional, organism-based", "design": "dose 300 mg/kg", "in_short": "as §1"}, "[12]": {"species_on_record": "Mus musculus", "assay": "Ratio of valproic acid ED50 to compound ED50 in albino mouse after 2 hrs by MES test", "format": "functional", "in_short": "(§3)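 The compound ED50 came from ip dosing in male albino mice (six per dose) at the time of peak effect. The valproate ED50 was taken from earlier literature.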"}, "[13]": {"system": "Mus musculus", "assay": "Anticonvulsant activity in albino mouse at 300 mg/kg, ip after 4 hrs by PTZ test", "format": "functional, organism-based", "design": "dose 300 mg/kg", "in_short": "as §1"}, "[14]": {"system": "Mus musculus", "assay": "Anticonvulsant activity in ip dosed albino mouse after 2 hrs by MES test", "format": "functional", "in_short": "(§4)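 Phase II quantitative MES test in adult male albino mice (18–23 g). Compound given ip in 30% PEG 400 and 10% water at 0.01 mL/g. Testing was done at the previously determined time of peak effect. Six mice per dose group; ED50 (dose protecting 50% of animals, μmol/kg) calculated from the dose–response curve.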"}, "[15]": {"system": "Mus musculus", "assay": "Toxicity in albino mouse at 300 mg/kg, ip after 4 hrs by rotarod test", "format": "organism-based", "design": "dose 300 mg/kg, route intraperitoneal", "details": "in vivo", "in_short": "as §2"}, "[16]": {"system": "Mus musculus", "assay": "Anticonvulsant activity in albino mouse at 30 mg/kg, ip after 0.5 hrs by PTZ test", "format": "functional, organism-based", "design": "dose 30 mg/kg", "in_short": "as §1"}, "[17]": {"system": "Mus musculus", "assay": "Anticonvulsant activity in albino mouse at 100 mg/kg, ip after 0.5 hrs by MES test", "format": "functional, organism-based", "design": "dose 100 mg/kg", "in_short": "as §1"}, "[18]": {"system": "Mus musculus", "assay": "Anticonvulsant activity in albino mouse at 100 mg/kg, ip after 4 hrs by MES test", "format": "functional, organism-based", "design": "dose 100 mg/kg", "in_short": "as §1"}, "[19]": {"species_on_record": "Mus musculus", "assay": "Ratio of valproic acid ED50 to compound ED50 in albino mouse after 4 hrs by MES test", "format": "functional", "in_short": "as §3"}, "[20]": {"system": "Mus musculus", "assay": "Anticonvulsant activity in albino mouse at 300 mg/kg, ip after 4 hrs by MES test", "format": "functional, organism-based", "design": "dose 300 mg/kg", "in_short": "as §1"}, "[21]": {"system": "Mus musculus", "assay": "Anticonvulsant activity in ip dosed albino mouse after 4 hrs by MES test", "format": "functional", "in_short": "as §4"}, "[22]": {"system": "Mus musculus", "assay": "Anticonvulsant activity in albino mouse at 300 mg/kg, ip after 0.5 hrs by MES test", "format": "functional, organism-based", "design": "dose 300 mg/kg", "in_short": "as §1"}, "[23]": {"system": "Mus musculus", "assay": "Anticonvulsant activity in ip dosed albino mouse after 0.25 hrs by MES test", "format": "functional"}, "[24]": {"system": "Mus musculus", "assay": "Anticonvulsant activity in ip dosed albino mouse after 0.5 hrs by MES test", "format": "functional"}, "[25]": {"species_on_record": "Mus musculus", "assay": "Ratio of valproic acid ED50 to compound ED50 in albino mouse after 0.5 hrs by MES test", "format": "functional"}},
  "note": "Activity calls are given as the source filed them. The rule behind the calls is not given here.",
  "data": [
    {"smiles": "CCCC(CCC)CNS(=O)(=O)NCC(=O)OC", "values": [
      {"measurement": "Activity", "setting": "[1]", "value": "inactive"},
      {"measurement": "Activity", "setting": "[2]", "value": "inactive"},
      {"measurement": "Activity", "setting": "[3]", "value": "inactive"},
      {"measurement": "Activity", "setting": "[4]", "value": "inactive"},
      {"measurement": "Activity", "setting": "[5]", "value": "Non-toxic"},
      {"measurement": "Activity", "setting": "[6]", "value": "Non-toxic"},
      {"measurement": "Activity", "setting": "[7]", "value": "inactive"},
      {"measurement": "Activity", "setting": "[8]", "value": "Non-toxic"},
      {"measurement": "Activity", "setting": "[9]", "value": "Non-toxic"},
      {"measurement": "Activity", "setting": "[10]", "value": "Non-toxic"},
      {"measurement": "Activity", "setting": "[11]", "value": "inactive"},
      {"measurement": "Ratio ED50", "setting": "[12]", "value": 7.3},
      {"measurement": "Activity", "setting": "[13]", "value": "inactive"},
      {"measurement": "ED50", "setting": "[14]", "value": 139, "unit": "µmol/kg"},
      {"measurement": "Activity", "setting": "[15]", "value": "Non-toxic"},
      {"measurement": "Activity", "setting": "[16]", "value": "inactive"}
    ]},
    {"smiles": "CCCC(CCC)CNS(=O)(=O)NCCC(=O)OC", "values": [
      {"measurement": "Activity", "setting": "[1]", "value": "inactive"},
      {"measurement": "Activity", "setting": "[2]", "value": "Active"},
      {"measurement": "Activity", "setting": "[17]", "value": "inactive"},
      {"measurement": "Activity", "setting": "[18]", "value": "inactive"},
      {"measurement": "Activity", "setting": "[4]", "value": "Active"},
      {"measurement": "Activity", "setting": "[5]", "value": "Non-toxic"},
      {"measurement": "Activity", "setting": "[6]", "value": "Non-toxic"},
      {"measurement": "Activity", "setting": "[7]", "value": "inactive"},
      {"measurement": "Activity", "setting": "[8]", "value": "Non-toxic"},
      {"measurement": "Activity", "setting": "[9]", "value": "Non-toxic"},
      {"measurement": "Activity", "setting": "[10]", "value": "Non-toxic"},
      {"measurement": "Ratio ED50", "setting": "[12]", "value": 12.8},
      {"measurement": "ED50", "setting": "[14]", "value": 79, "unit": "µmol/kg"},
      {"measurement": "Activity", "setting": "[15]", "value": "Non-toxic"}
    ]},
    {"smiles": "COC(=O)CCNS(=O)(=O)Oc1ccccc1O", "values": [
      {"measurement": "Activity", "setting": "[1]", "value": "inactive"},
      {"measurement": "Ratio ED50", "setting": "[19]", "value": 2.7},
      {"measurement": "Activity", "setting": "[2]", "value": "inactive"},
      {"measurement": "Activity", "setting": "[3]", "value": "inactive"},
      {"measurement": "Activity", "setting": "[4]", "value": "inactive"},
      {"measurement": "Activity", "setting": "[5]", "value": "Non-toxic"},
      {"measurement": "Activity", "setting": "[6]", "value": "Non-toxic"},
      {"measurement": "Activity", "setting": "[7]", "value": "inactive"},
      {"measurement": "Activity", "setting": "[20]", "value": "inactive"},
      {"measurement": "ED50", "setting": "[21]", "value": 374, "unit": "µmol/kg"},
      {"measurement": "Activity", "setting": "[8]", "value": "Non-toxic"},
      {"measurement": "Activity", "setting": "[9]", "value": "Non-toxic"},
      {"measurement": "Activity", "setting": "[10]", "value": "Non-toxic"},
      {"measurement": "Activity", "setting": "[22]", "value": "inactive"},
      {"measurement": "Activity", "setting": "[13]", "value": "inactive"},
      {"measurement": "Activity", "setting": "[15]", "value": "Non-toxic"}
    ]},
    {"smiles": "CCCCNS(=O)(=O)NCCC(=O)OC", "values": [
      {"measurement": "Activity", "setting": "[1]", "value": "inactive"},
      {"measurement": "Activity", "setting": "[4]", "value": "inactive"},
      {"measurement": "Activity", "setting": "[5]", "value": "Non-toxic"},
      {"measurement": "Activity", "setting": "[6]", "value": "Non-toxic"},
      {"measurement": "Activity", "setting": "[7]", "value": "inactive"},
      {"measurement": "Activity", "setting": "[8]", "value": "Non-toxic"},
      {"measurement": "Activity", "setting": "[9]", "value": "Non-toxic"},
      {"measurement": "Activity", "setting": "[10]", "value": "Non-toxic"},
      {"measurement": "Activity", "setting": "[11]", "value": "inactive"},
      {"measurement": "Ratio ED50", "setting": "[12]", "value": 14.2},
      {"measurement": "Activity", "setting": "[13]", "value": "inactive"},
      {"measurement": "ED50", "setting": "[14]", "value": 71, "unit": "µmol/kg"},
      {"measurement": "Activity", "setting": "[15]", "value": "Non-toxic"},
      {"measurement": "Activity", "setting": "[16]", "value": "inactive"}
    ]},
    {"smiles": "CCCC(CCC)C(=O)O", "note": "[VALPROIC ACID]", "values": [
      {"measurement": "ED50", "setting": "[23]", "value": 1010, "unit": "µmol/kg"}
    ]},
    {"smiles": "CCCC(CCC)C(=O)NCC(N)=O", "note": "[VALROCEMIDE]", "values": [
      {"measurement": "ED50", "setting": "[24]", "value": 755, "unit": "µmol/kg"},
      {"measurement": "Ratio ED50", "setting": "[25]", "value": 1.3}
    ]}
  ]
}
